# ChEMBL document CHEMBL1132244, “Benzodiazepine receptor ligands. 4. Synthesis and pharmacological evaluation of 3-heteroaryl-8-chloropyrazolo[5,1-c][1,2,4] benzotriazine 5-oxides” (J Med Chem, 1999)
# Tests used:
# [1] = biological target: T1, GABA-A receptor; anion channel (Bos taurus) (UniProt P10063+P08220+P20237+P08219+P10064+P22300); test: Percentage inhibition of [3H]Ro-151788 binding to GABA-A benzodiazepine receptor in bovine brain membrane at 10 uM; assay type: cell membranes
# Outline: (§1)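 Washed bovine cerebral cortex membranes, with endogenous GABA removed by Triton X-100/37 °C washes, incubated with ~0.2 nM [3H]Ro15-1788 (Kd 0.60 nM) in 50 mM Tris-citrate pH 7.4 for 90 min at 0 °C, then filtered. Nonspecific binding defined with 10 μM diazepam. Screening at 10 μM; Ki from IC50 by Cheng–Prusoff; five determinations, mean ± SEM.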
# Mus musculus [2] = test: Anticonvulsant activity against PTZ induced atacks at 100 mg/kg dose Flumazenil and 0.3 mg/kg Diazepam; assay type: functional
# Outline: (§2)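 Male Swiss-Webster mice (22–26 g) received drug in 1% CMC (10 mL/kg) 30 min before the test, or flumazenil 40 min before. Pentylenetetrazole was then given at 75 mg/kg sc, and generalized tonic-clonic seizures were scored over the following 30 min. The incidence of non-convulsing mice was analysed by χ² test.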
# Mus musculus [3] = test: Antianxiety activity was measured based on light/dark box thus calculated no of crosses of mice at 100 mg/kg dose Flumazenil and 1 mg/kg Diazepam; assay type: functional
# Mus musculus [4] = test: Muscle relaxant effect measured by rotarod test at 100 mg/kg dose Flumazenil and 0.3 mg/kg Diazepam; assay type: functional
# Mus musculus [5] = test: Antianxiety activity was measured based on light/dark box thus calculated % time in light of mice at 100 mg/kg dose Flumazenil and 1 mg/kg Diazepam; assay type: functional
# [6] = biological target: T1, GABA-A receptor; anion channel (Bos taurus); test: The GABA ratio (GR) = IC50 compound + 10 uM GABA, performed in five independent experiments was calculated for the compound.; assay type: protein-complex assay
# Outline: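 [3H]Ro15-1788 displacement from GABA-depleted bovine cortex membranes (0.2 nM ligand, 90 min, 0 °C, Tris-citrate pH 7.4). IC50 measured without and with 10 μM GABA and the ratio taken; five independent experiments.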
# [7] = biological target: GABA-A receptor; anion channel; test: Displacement of [3H]Ro-151788 from GABA-A benzodiazepine receptor of bovine brain membranes; assay type: cell membranes, Bos taurus; outline: as §1
# Mus musculus [8] = test: Muscle relaxant effect in rotarod test at 100 mg/kg 13c and 0.3 mg/kg Diazepam; assay type: functional
# Mus musculus [9] = test: Muscle relaxant effect in rotarod test at 100 mg/kg 13c and 1 mg/kg Diazepam; assay type: functional
# Mus musculus [10] = test: Anticonvulsant activity against PTZ induced seizures in mice at 100 mg/kg dose with 0.3 mg/kg Diazepam; assay type: functional
# Mus musculus [11] = test: Antianxiolytic activity in mice as no of crosses on light/dark box at 100 mg/kg 13c and 1 mg/kg Diazepam; assay type: functional
# Mus musculus [12] = test: Anticonvulsant activity against PTZ induced seizures at 100 mg/kg dose with 1 mg/kg Diazepam; assay type: functional
# Mus musculus [13] = test: Antianxiolytic activity in mice as percent time in light of light/dark box at 100 mg/kg 13c and 1 mg/kg Diazepam; assay type: functional
# Mus musculus [14] = species: Mus musculus; test: Antianxiety activity was measured based on light/dark box thus calculated no of crosses of mice; assay type: functional
# Mus musculus [15] = species: Mus musculus; test: Antianxiety activity was measured based on light/dark box thus calculated % time in light of mice; assay type: functional
# Mus musculus [16] = species: Mus musculus; test: Anticonvulsant activity against PTZ induced atacks; assay type: functional; outline: as §2
# Mus musculus [17] = species: Mus musculus; test: Muscle relaxant effect measured by rotarod test; assay type: functional
# Mus musculus [18] = test: The percentage time in light by the animals was calculated for the compound at a dose of 3 mg/kg in the light/dark box experiment.; assay type: functional
# Mus musculus [19] = test: Muscle relaxant effect measured by rotarod test at 3 mg/Kg dose in mice; assay type: functional
# Mus musculus [20] = test: Muscle relaxant effect measured by rotarod test at 0.3 mg/Kg dose in mice; assay type: functional
# Mus musculus [21] = test: Muscle relaxant effect measured by rotarod test at 0.1 mg/Kg dose in mice; assay type: functional
# Mus musculus [22] = test: Muscle relaxant effect measured by rotarod test at 1 mg/Kg dose in mice; assay type: functional
# Mus musculus [23] = test: The percentage time in light by the animals was calculated for the compound at a dose of 0.3 mg/kg in the light/dark box experiment.; assay type: functional
# Mus musculus [24] = test: The antianxiety activity for the compound at a dose of 3 mg/kg was evaluated as number of crosses by mice in the light/dark box experiment.; assay type: functional
# Mus musculus [25] = test: The percentage time in light by the animals was calculated for the compound at a dose of 1 mg/kg in the light/dark box experiment*** indicates P<0.001.; assay type: functional
# Mus musculus [26] = test: The antianxiety activity for the compound at a dose of 1 mg/kg was evaluated as number of crosses by mice in the light/dark box experiment.; assay type: functional
# Mus musculus [27] = test: The antianxiety activity for the compound at a dose of 0.3 mg/kg was evaluated as number of crosses by mice in the light/dark box experiment. p<0.05; assay type: functional
# Mus musculus [28] = test: Muscle relaxant effect measured by rotarod test at 30 mg/kg dose 13d and 100 mg/kg Flumazenil; assay type: functional
# Mus musculus [29] = test: Anticonvulsant activity against PTZ induced attacks at 30 mg/kg dose 13d and 100 mg/kg Flumazenil; assay type: functional; outline: as §2
# Mus musculus [30] = test: Antianxiety activity was measured based on light/dark box thus calculated no of crosses of mice at 100 mg/kg dose; assay type: functional
# Outline: (§3)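 Male Swiss-Webster mice, 22–26 g, dosed orally with drug or 1% CMC vehicle (10 mL/kg), placed 30 min later in the centre of the lit side of a two-compartment light/dark box (60-W bulb 400 mm above the white floor). Time in the lit side and number of crossings counted over 5 min. Student's t-test.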
# Mus musculus [31] = test: (§4) Anticonvulsant activity against MES-induced hindlimb extension at 30 mg/kg dose; assay type: functional
# Mus musculus [32] = test: Muscle relaxant effect measured by rotarod test at 10 mg/Kg dose in mice; assay type: functional
# Outline: (§5)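 Motor coordination on the rota rod in male Swiss-Webster mice (22–26 g) after oral dosing in 1% CMC (10 mL/kg), tested 30 min post-dose. Student's t-test.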
# Mus musculus [33] = test: Antianxiety activity was measured based on light/dark box thus calculated % time in light of mice at 30 mg/kg dose; assay type: functional; outline: as §3
# Mus musculus [34] = test: Antianxiety activity was measured based on light/dark box thus calculated % time in light of mice at 10 mg/kg dose; assay type: functional; outline: as §3
# Mus musculus [35] = test: Antianxiety activity was measured based on light/dark box thus calculated % time in light of mice at 100 mg/kg dose; assay type: functional; outline: as §3
# Mus musculus [36] = test: (§6) Anticonvulsant activity against MES-induced hindlimb extension at 100 mg/kg dose; assay type: functional
# Mus musculus [37] = test: Antianxiety activity was measured based on light/dark box thus calculated no of crosses of mice at 10 mg/kg dose; assay type: functional; outline: as §3
# Mus musculus [38] = test: Anticonvulsant activity against PTZ induced atacks at 100 mg/kg dose; assay type: functional
# Mus musculus [39] = test: Antianxiety activity was measured based on light/dark box thus calculated no of crosses of mice at 30 mg/kg dose; assay type: functional; outline: as §3
# Mus musculus [40] = test: Muscle relaxant effect measured by rotarod test at 100 mg/Kg dose in mice; assay type: functional; outline: as §5
# Mus musculus [41] = test: as §6; assay type: organism-based; set-up: dose 100 mg/kg; settings: in vivo
# Outline: (§7)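 Male Swiss-Webster mice (22–26 g) received drug in 1% CMC (10 mL/kg) 30 min before maximal electroshock through transcorneal electrodes (40 mA, 50 Hz, 0.2 s). The end point was tonic hindlimb extension, and lethality was also noted. The incidence of non-convulsing mice was analysed by χ² test.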
# Mus musculus [42] = test: (§8) Anticonvulsant activity against MES-induced hindlimb extension at 10 mg/kg dose; assay type: functional
# Mus musculus [43] = test: Anticonvulsant activity against PTZ induced attacks at 10 mg/kg dose; assay type: functional
# Mus musculus [44] = test: as §8; assay type: ADME, organism-based; set-up: dose 10 mg/kg; settings: in vivo; outline: as §7
# Mus musculus [45] = test: as §4; assay type: ADME, organism-based; set-up: dose 30 mg/kg; settings: in vivo; outline: as §7
# Mus musculus [46] = test: Muscle relaxant effect measured by rotarod test at 30 mg/Kg dose in mice; assay type: functional; outline: as §5
# Mus musculus [47] = test: Anticonvulsant activity against PTZ induced atacks at 30 mg/kg dose; assay type: functional
smiles,measurement,setting,value
Cn1cnc(-c2cnn3c2n[n+]([O-])c2ccc(Cl)cc23)n1,inhibition,[1],0%
CCOC(=O)c1ncn2c1CN(C)C(=O)c1cc(F)ccc1-2.CN1C(=O)CN=C(c2ccccc2)c2cc(Cl)ccc21,Atttacks,Mus musculus [2],14.2%
same,No. of crosses,Mus musculus [3],18.6
same,No. of falls,Mus musculus [4],0.46
same,Time in flight,Mus musculus [5],104.1%
O=C(N/C=N/O)c1cnn2c1n[n+]([O-])c1ccc(Cl)cc12,inhibition,[1],0%
O=CNC(=O)c1cnn2c1n[n+]([O-])c1ccc(Cl)cc12,inhibition,[1],85.5%
same,Ratio,[6],2.07
same,Ki,[7],844 nM
CC(C)(C)OC(=O)Nc1cnn2c1n[n+]([O-])c1ccc(Cl)cc12,inhibition,[1],0%
CN1C(=O)CN=C(c2ccccc2)c2cc(Cl)ccc21.[O-][n+]1nc2c(-c3cccs3)cnn2c2cc(Cl)ccc21,No. of falls,Mus musculus [8],0.5
same,No. of falls,Mus musculus [9],0.17
same,Atttacks,Mus musculus [10],50%
same,No. of crosses,Mus musculus [11],26.6
same,Atttacks,Mus musculus [12],100%
same,Time in flight,Mus musculus [13],130.9%
Cc1nc(-c2cnn3c2n[n+]([O-])c2ccc(Cl)cc23)nn1C,inhibition,[1],0%
CCOC(=O)c1ncn2c1CN(C)C(=O)c1cc(F)ccc1-2 [FLUMAZENIL],No. of crosses,Mus musculus [14],15.2
same,Time in flight,Mus musculus [15],114.8%
same,Attacks,Mus musculus [16],0%
same,No. of falls,Mus musculus [17],0.4
CN1C(=O)CN=C(c2ccccc2)c2cc(Cl)ccc21 [DIAZEPAM],Time in light,Mus musculus [18],211.1%
same,No. of falls,Mus musculus [19],1.4
same,No. of falls,Mus musculus [20],0.56
same,No. of falls,Mus musculus [21],0.23
same,No. of falls,Mus musculus [22],0.73
same,Time in light,Mus musculus [23],95.5%
same,No. of crosses,Mus musculus [24],16.5
same,Time in light,Mus musculus [25],144.9%
same,No. of crosses,Mus musculus [26],28.5
same,No. of crosses,Mus musculus [27],22
CCOC(=O)c1ncn2c1CN(C)C(=O)c1cc(F)ccc1-2.[O-][n+]1nc2c(-c3ccsc3)cnn2c2cc(Cl)ccc21,No. of falls,Mus musculus [28],0.64
same,Attacks,Mus musculus [29],36.4%
[O-][n+]1nc2c(-c3ccsc3)cnn2c2cc(Cl)ccc21,No. of crosses,Mus musculus [30],15.3
same,Extension,Mus musculus [31],33.3%
same,No. of falls,Mus musculus [32],0.43
same,Time in flight,Mus musculus [33],104.3%
same,inhibition,[1],100%
same,Time in flight,Mus musculus [34],94.2%
same,Time in flight,Mus musculus [35],107.4%
same,Extension,Mus musculus [36],27.3%
same,No. of crosses,Mus musculus [37],16.3
same,Atttacks,Mus musculus [38],46.1%
same,No. of crosses,Mus musculus [39],19
same,GR,[6],1.23
same,No. of falls,Mus musculus [40],0.15
same,Lethality,Mus musculus [41],18.2%
same,Extension,Mus musculus [42],14.3%
same,Ki,[7],36.3 nM
same,Atttacks,Mus musculus [43],18.2%
same,Lethality,Mus musculus [44],28.6%
same,Lethality,Mus musculus [45],22.2%
same,No. of falls,Mus musculus [46],0.08
same,Atttacks,Mus musculus [47],61.5%
